Compound activity (PubChem BioAssay)
Rtt109 HAT inh: C. albicans Rtt109 histone acetyltransferase inhibition; Q5AAJ8; purified Rtt109/Vps75, ThioGlo CoA-SH fluorescence, 4 h; inhibition, % at 34.9 µM; 330,000 tested, 0.16% active; AID 540336;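 active = inhibition of at least 50% in every replicate; inconclusive = best replicate reaches 50% inhibition but some replicates fall short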
Target sequence (Q5AAJ8 whole entry, looked up): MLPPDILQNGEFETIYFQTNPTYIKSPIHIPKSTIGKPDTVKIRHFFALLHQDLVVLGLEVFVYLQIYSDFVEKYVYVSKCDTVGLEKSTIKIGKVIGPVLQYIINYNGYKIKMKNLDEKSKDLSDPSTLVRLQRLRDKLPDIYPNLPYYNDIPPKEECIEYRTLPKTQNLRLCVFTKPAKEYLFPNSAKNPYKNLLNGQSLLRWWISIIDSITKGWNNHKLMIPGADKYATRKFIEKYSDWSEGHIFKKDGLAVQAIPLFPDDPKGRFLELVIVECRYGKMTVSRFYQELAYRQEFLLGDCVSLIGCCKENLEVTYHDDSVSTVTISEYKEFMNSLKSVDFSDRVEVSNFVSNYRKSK
HIV Env fusion: inhibitors of HIV Env-mediated cell fusion; HeLa-JRFL Env/CEM21 cell fusion, luciferase; inhibition, % at 12.3 µM; 360,000 tested, 1.1% active; AID 651610;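 active = mean replicate inhibition score of at least 50 and every replicate individually at or above 50; inconclusive = only one of the two criteria met; inactive = mean below 50 and not all replicates reaching 50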;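 also: 0% = plate neutral controls and 100% = maraviroc near 300 nM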
Arr AP2 block: blocks beta-arrestin peptide binding to AP2 adaptin; 340,000 tested, 0.31% active; FITC-arrestin peptide / GST-AP2 beads, flow cytometry; AP2 beta2 appendage carries R879A mutation; inhibition, % at 10 µM; AID 504490;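 active = inhibition above a set limit, near 3 SD of compounds lacking own fluorescence, cut at about 54% in these data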;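 also: plate controls were DMSO wells for no effect and 5 µM unlabelled arrestin peptide for full effect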
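Assay system: GST-AP2 R879A bound to glutathione beads, E. coli-expressed; Medium: PBS with 0.05% Tween 20 and 0.1% BSA; Also added: fluorescein-tagged arrestin peptide at 50 nM final; Timing: 12 min plus 1 h, RT; Measured by: flow cytometry, FL1 (488/535 nm); Evaluation: percent drop in bead-associated FITC signal.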
PfHsp90 yeast 2: reduces growth (ATP signal) of yeast expressing P. falciparum Hsp90 | inhibition, % at 9.4 µM | S. cerevisiae expressing PfHsp90, BacTiter-Glo ATP, 48 h; yeast lacking PDR1 and PDR3 efflux regulators | 310,000 tested, 0.32% active | AID 504621;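 active = every replicate shows inhibition above about 80%, whatever the replicate mean, limit read from the data; inconclusive = mean inhibition reaches the set limit but some replicate falls short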;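 also: 0% = DMSO neutral controls and 100% = 20 µM radicicol positive controls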
Glyco luc inh: N-linked glycosylation inhibition; reporter increase, % at 12.5 µM; 360,000 tested, 0.23% active; D54 ERlucT glycosylation luciferase reporter, 24 h; percent of 100 nM tunicamycin response;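 active = mean luciferase reporter signal, scaled so untreated is 0 and the glycosylation-blocking control 100, at or above a set limit in every replicate; inconclusive = mean reaches the limit but not every replicate does; inactive = mean below the limit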;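 also: luciferase carries N-glycosylation sites so blocking glycosylation raises the light; 0% = median of neutral control wells and 100% = median of 100 nM tunicamycin wells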
PAX8 reporter: inhibitors of PAX8 transcriptional activity in RMG-I cells; RMG-I TPO-luciferase reporter, SteadyGlo, 24 h; inhibition, % at 12.6 µM; 360,000 tested, 1.2% active; AID 652154;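 active = mean replicate inhibition at least 60% with every replicate also reaching 60%; inconclusive = only one of the two criteria is met; inactive = mean below 60% and not all replicates reaching 60%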;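 also: luciferase light reporting Pax8 driven TPO promoter activity; plate controls were median of neutral control wells for no effect and mitoxantrone controls for full effect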
* = called active by the depositor; i = inactive; ? = inconclusive; · = no result shown; [ ] = dose if it differs, or a comment. Compounds with a hit are over-represented: about 2.3% of the library has one in this group of screens.

SMILES | Rtt109 HAT inh | HIV Env fusion | Arr AP2 block | PfHsp90 yeast 2 | Glyco luc inh | PAX8 reporter
COc1cccc(N(C(=O)c2cnccn2)C(C(=O)NC2CCCCC2)c2ccc(Cl)cc2)c1 (centres undefined) | 3.2 | i | -0.4 | -5.6 | 0.0 | 18.9
Cc1ccccc1Nc1nc(N)nc(CN(C)c2ccccc2)n1 | -5.1 | · | 2.9 | -1.0 | 5.9 | ·
O=C(Cc1ccncc1)NCC[C@@H]1CC[C@@H](NC(=O)Nc2cccc(F)c2)[C@H](CO)O1 | · | -5.2[16.7 µM] | · | · | · | -4.7
COc1ccc(-n2c(-c3ccc(Br)cc3)n[nH]c2=S)cc1 | 1.0 | -9.4 | -0.9 | -10.0 | 0.8 | 1.7
CC(C)C(=O)Nc1nnc(CCN2CCCCC2)s1 | 52.1* | -61.7 | 17.5 | 10.1 | 0.9 | ·
CCC(C(=O)Nc1cc(C(=O)Nc2cc(C)ccn2)ccc1Cl)c1ccccc1 (centres undefined) | 9.9 | · | 27.6 | -18.6 | -1.4 | 69.4*
CCNC(=O)c1cc2c(=O)n3cccc(C)c3nc2n(CCc2ccccc2)c1=N | -222.7 | · | 10.3 | 25.6 | 46.4* | ·
CN(C)c1ccc2c(c1)[C@@H]1C[C@H](CC(=O)NCc3cccc(F)c3)O[C@@H](CO)[C@@H]1O2 | · | -17.7[16.7 µM] | · | · | · | 2.0
COc1ccc(NC(=O)N[C@H]2CC[C@H](CCNC(=O)c3ccccc3F)O[C@H]2CO)cc1 | · | 0.6[16.7 µM] | · | · | · | -13.4
CC(C)NC(=O)N(C)C[C@H]1OCCCC[C@@H](C)Oc2ccc(NS(=O)(=O)c3ccccc3)cc2C(=O)N([C@@H](C)CO)C[C@@H]1C | · | · | · | · | · | 14.2
Cc1cccn2c(=O)c3cc(C(=O)NCCN4CCOCC4)c(=N)n(CCc4ccccc4)c3nc12 | -303.6 | · | 8.7 | 1.7 | 30.9* | ·
Cc1cc(=O)oc2ccc(OC(=O)CN3C(=O)c4cccc([N+](=O)[O-])c4C3=O)cc12 | 5.7 | -0.8 | 1.3 | 11.0 | 0.4 | 147.3*
CCc1ccc(C(C(=O)NC2CCCC2)N(C(=O)/C=C/C(=O)Nc2cc(C)on2)c2ccccc2C)cc1 (centres undefined) | 9.0 | 77.1* | 2.5 | 2.2 | 3.5 | 4.5
C[C@H]1CN([C@@H](C)CO)C(=O)Cc2cc(NC(=O)Nc3ccc4c(c3)OCO4)ccc2O[C@H]1CN(C)S(=O)(=O)c1ccccc1 | · | 63.1*[16.7 µM] | · | · | · | ·
COc1ccc([C@H]2CC(=O)C=C(c3c(OC)cccc3OC)C2)cc1 | 0.4 | 33.9 | 37.0 | -4.5 | 28.6* | 11.2
CCS(=O)(=O)NCC[C@@H]1CC[C@@H](NC(=O)C2CCCC2)[C@H](CO)O1 | · | -21.1[16.7 µM] | · | · | · | -1.1
CC1=CC(=O)C(C(C)C)=C/C1=N/OS(=O)(=O)c1ccccc1 | -9.1 | -204.9 | 11.7 | 110.1* | 19.7 | 94.3*
CC(=O)N(C)C[C@H]1Oc2ncc(C#Cc3ccncc3)cc2C(=O)N([C@@H](C)CO)C[C@H]1C | · | -28.1[16.7 µM] | · | · | · | ·
O=C(NCc1ccco1)c1cccc2ccccc12 | -1.9 | · | -4.3 | 1.8 | -0.3 | ·
COCCNC(=O)C[C@H]1C[C@@H]2c3cc(NC(=O)Nc4ccccc4)ccc3O[C@@H]2[C@H](CO)O1 | · | · | · | · | · | -18.8
Cc1c(C(=O)N2CCOCC2)sc2ncnc(N3CCc4ccccc4C3)c12 | -3.9 | · | -10.8 | · | 0.0 | ·
COc1ccc(NC(=O)c2ccc(NC(=O)c3ccco3)cc2)c(OC)c1 | -5.3 | 4.6 | -2.9 | 3.7 | -1.3 | 12.1
c1ccc(COc2ccc(OCCCCN3CCCC3)cc2)cc1 | 2.1 | -65.4 | 1.1 | 11.5 | -13.2 | -75.1
CC[n+]1c(C=C2C=C(C)OC(C)=C2)sc2ccccc21 | -12.6 | 26.3 | 8.0 | -8.9 | 13.7 | 84.5*
C[C@@H]1CN([C@H](C)CO)C(=O)Cc2cc(NS(=O)(=O)c3cccs3)ccc2O[C@@H]1CN(C)Cc1ccc(Cl)c(Cl)c1 | · | 3.6[16.7 µM] | · | · | · | ·
COC(=O)c1ccccc1-c1c2ccc(=N)cc-2oc2cc(N)ccc12 | -292.7 | 52.8 | i | 5.1 | 1.0 | 96.0*
